# Assay results gathered from unrelated publications.
# Each line is one published result; the experiments were not run side by side.
# KIT: Mast/stem cell growth factor receptor Kit (KIT, Homo sapiens, UniProt P10721)
Structure (SMILES),target,read-out,action,technique,endpoint,result
C=CC(=O)Nc1cccc(CN2C(=O)N(c3c(Cl)c(OC)cc(OC)c3Cl)Cc3cnc(NCCCCN(CC)CC)nc32)c1,KIT,binding,,competition with immobilised ligand,Kd,420 nM
CN(C)c1ccc(C=C2C(=O)Nc3ccccc32)cc1,KIT,enzyme activity,inhibitor,radiometric,IC50,84 nM
Cc1ccc(NC(=O)c2ccc(CN3CCS(=N)(=O)CC3)cc2)cc1Nc1nccc(-c2cccnc2)n1,KIT,binding,,competition with immobilised ligand,Kd,11 nM
COc1ccc2c(Oc3ccc4c(C(=O)Nc5ccccc5N)cccc4c3)ccnc2c1,KIT,enzyme activity,inhibitor,,IC50,4 nM
CN1CCN(c2ccc(Nc3ncc4cc(C#N)c(=O)n(C5CCCC5)c4n3)cc2)CC1,KIT,enzyme activity,inhibitor,,IC50,42 nM
CNC(=O)c1cc2c(Oc3ccc(NC(=O)C4(C(=O)Nc5ccc(F)cc5)CC4)cc3)ccnc2cc1OC,"Mast/stem cell growth factor receptor Kit (KIT, Homo sapiens, UniProt P10721, V560G)",enzyme activity,inhibitor,radiometric,IC50,15 nM
Cc1cnc(-c2ccc(-c3ccc(NC(=O)Nc4c(F)cc(F)cc4F)cc3F)c3c2C(=O)NC3)[nH]1,KIT,enzyme activity,inhibitor,,IC50,29.8 nM
CCN1CCN(Cc2ccc(C(=O)Nc3ccc(C)c(Oc4ccc5c(c4)CC(=O)N5)c3)cc2C(F)(F)F)CC1,KIT,enzyme activity,inhibitor,,IC50,> 10000 nM
